The test system of series [1] is Mus musculus. Put plainly: Antiinflammatory activity against carrageenan-induced paw edema in Swiss albino mouse assessed as swelling thickness at 100 mg/kg, po after 180 mins. It is filed as functional. Summed up: (§1)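 Oral dosing in 0.5% CMC; vehicle to controls. Then carrageenan (0.5 mg/25 ll, freshly suspended in 154 mM saline) injected into the right hind paw subplantar tissue; saline into the left paw. Right-left footpad thickness difference measured by dial gauge calliper every 90 min over 6 h. Inhibition % is relative to vehicle control. n = 6; mean ± SEM.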

Series [2] relates to Mus musculus. Briefly: Antiinflammatory activity against carrageenan-induced paw edema in Swiss albino mouse assessed as swelling thickness at 100 mg/kg, po after 270 mins. It is filed as functional. Summed up: as §1
Series [3] relates to Mus musculus. Put plainly: Acute toxicity in Swiss albino mouse assessed as lethal effect at 25 mg/kg/day, po after 72 hrs. It is filed as organism-based. More on the design: route oral. To be noted: in vivo. Put shortly:
(§2)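 Oral single dose suspended in 0.5% carboxymethylcellulose, given after a 24 h fast; food and water returned 1 h after dosing. Vehicle-only controls. Mice observed at 1 h, then once daily for 72 h, for toxic signs and mortality.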

Series [4] deals with Mus musculus. Briefly: Gastric-ulcerogenic effect in Swiss albino mouse assessed as lesions at 100 mg/kg, po. On the set-up: dose 100 mg/kg. It is filed as functional, organism-based. Put shortly:
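Mice killed under deep ether anesthesia 3 h after the writhing test; the oral dose in 0.5% CMC was the one used in that test. Stomachs removed, opened along the great curvature and examined under a dissecting microscope for lesions or bleeding. Reported as ratio of ulceration; n = 6.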

Series [5] relates to Mus musculus. Briefly: Analgesic activity against p-benzoquinone-induced abdominal constriction in Swiss albino mouse assessed as number of writhings at 100 mg/kg, po. Format: functional, Abdomen. Summed up:
(§3)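 Test samples given orally in 0.5% CMC; vehicle to controls. 60 min later, 2.5% (v/v) p-benzoquinone in distilled water, 0.1 ml/10 g, given i.p. Mice housed singly; writhes counted for 15 min starting 5 min after injection. Activity is % change from vehicle controls. n = 6; mean ± SEM.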

For series [6], the system named is Mus musculus. Briefly: Acute toxicity in Swiss albino mouse assessed as lethal effect at 100 mg/kg/day, po after 72 hrs. It is filed as organism-based. On the set-up: route oral. To be noted: in vivo. Put shortly:
as §2

Series [7] concerns Mus musculus. Briefly: Acute toxicity in Swiss albino mouse assessed as lethal effect at 200 mg/kg/day, po after 72 hrs. Format: organism-based. More on the design: route oral. The conditions noted are these: in vivo. Put shortly:
as §2

Series [8] has as its system Mus musculus. Put plainly: Antiinflammatory activity against carrageenan-induced paw edema in Swiss albino mouse assessed as swelling thickness at 100 mg/kg, po after 360 mins. Format: functional. Summed up:
as §1

Series [9] has as its system Mus musculus. Put plainly: Antiinflammatory activity against carrageenan-induced paw edema in Swiss albino mouse assessed as swelling thickness at 100 mg/kg, po after 90 mins. Format: functional. Summed up: as §1
Series [10] relates to Mus musculus. Briefly: Acute toxicity in Swiss albino mouse assessed as lethal effect at 50 mg/kg/day, po after 72 hrs. On the set-up: route oral. The conditions noted are these: in vivo. It is filed as organism-based. Summed up: as §2
Series [11] deals with Mus musculus. Put plainly: Inhibition of p-benzoquinone-induced writhing in Swiss albino mouse at 100 mg/kg, po relative to control. Format: functional. Put shortly:
(§4)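 Mice, n = 6 per group, dosed orally with a suspension in 0.5% sodium CMC. 60 min later, 0.1 ml/10 g of 2.5% […] p-benzoquinone in distilled water given ip. Abdominal writhes counted per animal for 15 min, starting 5 min after injection. Expressed as % change in mean writhing count versus vehicle controls.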

Series [12] has as its system Mus musculus. Put plainly: Inhibition of carrageenan-induced paw edema in Swiss albino mouse at 100 mg/kg, po after 180 mins relative to control. It is filed as functional. The conditions noted are these: 3 h. Put shortly:
as §1

The subject of series [13] is Mus musculus. Briefly: Inhibition of carrageenan-induced paw edema in Swiss albino mouse at 100 mg/kg, po after 270 mins relative to control. The conditions noted are these: 4.5 h. It is filed as functional. Summed up: as §1
Series [14] has as its system Mus musculus. Put plainly: Inhibition of carrageenan-induced paw edema in Swiss albino mouse at 100 mg/kg, po after 360 mins relative to control. Format: functional. The conditions noted are these: 6 h. Put shortly: as §1
Series [15] deals with Mus musculus. Put plainly: Inhibition of carrageenan-induced paw edema in Swiss albino mouse at 100 mg/kg, po after 90 mins relative to control. Format: functional. The conditions noted are these: 1.5 h. Put shortly: as §1
Series [16] has as its system Mus musculus. Briefly: Analgesic activity against p-benzoquinone-induced abdominal constriction in Swiss albino mouse assessed as number of writhings at 200 mg/kg, po. It is filed as functional, Abdomen. Put shortly:
as §3

In series [17] the test system is Mus musculus. Briefly: Inhibition of p-benzoquinone-induced writhing in Swiss albino mouse at 200 mg/kg, po relative to control. It is filed as functional. Put shortly: as §4

Calls of active or inactive are those of the source. No cut-off for these calls is given here.

On to `CS(=O)(=O)c1nc(-c2cccc(Br)c2)n[nH]1`, for which the Activity with Mus musculus [1] was 55.9 10^-2mm; in the series on Mus musculus [2], 65.8 10^-2mm; in the series on Mus musculus [3], “Non-toxic”; with Mus musculus [5], 48.2; with Mus musculus [6] it was “Non-toxic”; in the series with Mus musculus [7], “Non-toxic”. Further, the Activity in the series on Mus musculus [8] is recorded as 80.5 10^-2mm; in the series with Mus musculus [9], 48.2 10^-2mm; with Mus musculus [10], “Non-toxic”. Also, in the series with Mus musculus [4], the outcome was Active.

`CCSc1nc(-c2ccccc2)n[nH]1`: the Activity is 48.3 10^-2mm with Mus musculus [1]; 51.2 10^-2mm with Mus musculus [2]; “Non-toxic” in the series on Mus musculus [3]; 46.1 with Mus musculus [5]; “Non-toxic” in the series with Mus musculus [6]; “Non-toxic” in the series on Mus musculus [7]. Also, the Activity is 54.7 10^-2mm with Mus musculus [8], 46 10^-2mm in the series on Mus musculus [9] and “Non-toxic” with Mus musculus [10]. In the series with Mus musculus [11], this molecule came in with an inhibition in vivo at 100 mg/kg of 2.5%. In the series with Mus musculus [4], the result was Active.

On to `CCSc1nc(-c2cccc(Br)c2)n[nH]1`, for which the Activity in the series on Mus musculus [1] is on record as 52.3 10^-2mm; in the series on Mus musculus [2], 55.3 10^-2mm; in the series on Mus musculus [3], “Non-toxic”; with Mus musculus [5], 51.5; in the series with Mus musculus [6], “Non-toxic”; with Mus musculus [7], “Non-toxic”. Moreover, the Activity with Mus musculus [8] was 58.3 10^-2mm; in the series with Mus musculus [9] it was 48.5 10^-2mm; in the series on Mus musculus [10], “Non-toxic”. The result in the series on Mus musculus [4] was Active.

For the molecule `CSc1nc(-c2ccccc2)n[nH]1`, the Activity in the series with Mus musculus [1] is 44.5 10^-2mm; with Mus musculus [2], 47.6 10^-2mm; in the series on Mus musculus [3], “Non-toxic”; with Mus musculus [5], 40.2; with Mus musculus [6], “Non-toxic”; with Mus musculus [7], “Non-toxic”. Further, the Activity is 54.4 10^-2mm in the series on Mus musculus [8], 38.1 10^-2mm in the series on Mus musculus [9] and “Non-toxic” in the series with Mus musculus [10]. Further, the inhibition in vivo at 100 mg/kg stood at 13.6% in the series on Mus musculus [12]; 15% in the series on Mus musculus [11]; 19% in the series on Mus musculus [13]; 20.9% in the series with Mus musculus [14]; 14.9% in the series with Mus musculus [15].

For `CS(=O)(=O)c1nc(-c2ccccc2)n[nH]1`, the Activity is reported as 45.2 10^-2mm in the series with Mus musculus [1]; 47.5 10^-2mm in the series on Mus musculus [2]; “Non-toxic” in the series on Mus musculus [3]; 37.4 with Mus musculus [5]; “Non-toxic” with Mus musculus [6]; “Non-toxic” in the series on Mus musculus [7]. The values for the Activity in the series on Mus musculus [8], in the series with Mus musculus [9] and in the series with Mus musculus [10] were 56.7 10^-2mm, 44.2 10^-2mm and “Non-toxic”, respectively. Also, the inhibition in vivo at 100 mg/kg in the series on Mus musculus [12] worked out at 12.2%; in the series on Mus musculus [11], 20.9%; in the series on Mus musculus [13] it was 19.2%; in the series on Mus musculus [15], 1.3%. The result in the series on Mus musculus [4] was Active.

As to `CS(=O)(=O)c1nc(-c2ccc(Br)cc2)n[nH]1`, the Activity in the series with Mus musculus [1] was 55.2 10^-2mm; with Mus musculus [2] it was 59.5 10^-2mm; with Mus musculus [3], “Non-toxic”; with Mus musculus [5], 49.4; with Mus musculus [6] it was “Non-toxic”; in the series with Mus musculus [7] it was “Non-toxic”. Besides, the Activity with Mus musculus [8] is 64 10^-2mm; in the series on Mus musculus [9], 51.2 10^-2mm; in the series with Mus musculus [10], “Non-toxic”.

The molecule `CC(=O)Oc1ccccc1C(=O)O` [ASPIRIN] gave an inhibition in vivo at 100 mg/kg in the series on Mus musculus [11] of 55.2%. The Activity with Mus musculus [16] was determined as 23.8; in the series on Mus musculus [5], 21.2. In the series with Mus musculus [17], this molecule returned an inhibition in vivo at 200 mg/kg of 53.6%.

For the molecule `CSc1nc(-c2ccccc2Cl)n[nH]1`, the Activity is given as 48.8 10^-2mm in the series on Mus musculus [1]; 52.8 10^-2mm in the series with Mus musculus [2]; “Non-toxic” in the series on Mus musculus [3]; 41.8 with Mus musculus [5]; “Non-toxic” with Mus musculus [6]; “Non-toxic” with Mus musculus [7]. In addition, the Activity in the series on Mus musculus [8] is given as 57 10^-2mm; in the series with Mus musculus [9], 42.7 10^-2mm; in the series with Mus musculus [10], “Non-toxic”. Further, the inhibition in vivo at 100 mg/kg in the series on Mus musculus [12] was determined as 5.2%; in the series on Mus musculus [11] it was 11.6%; with Mus musculus [13] it was 10.2%; with Mus musculus [14] it was 17.2%; in the series with Mus musculus [15], 4.7%. Moreover, the outcome with Mus musculus [4] was Active.

On to `CCSc1nc(-c2ccc(Br)cc2)n[nH]1`, for which the Activity in the series on Mus musculus [1] is on record as 69.2 10^-2mm; with Mus musculus [2], 78.2 10^-2mm; with Mus musculus [3], “Non-toxic”; in the series on Mus musculus [5], 49.2; with Mus musculus [6], “Non-toxic”; in the series with Mus musculus [7], “Non-toxic”. Further, the Activity was 88.3 10^-2mm in the series with Mus musculus [8], 59.6 10^-2mm in the series with Mus musculus [9] and “Non-toxic” with Mus musculus [10].

In the case of `CSc1n[nH]c(-c2ccc(Cl)cc2)n1`, the Activity result in the series on Mus musculus [3], in the series on Mus musculus [6], in the series on Mus musculus [7] and in the series on Mus musculus [10] was “Non-toxic” each time.

On to `CCS(=O)(=O)c1nc(-c2cccc(Br)c2)n[nH]1`, for which the Activity in the series with Mus musculus [1] is listed as 74.9 10^-2mm; with Mus musculus [2] it was 85.6 10^-2mm; with Mus musculus [3], “Non-toxic”; with Mus musculus [5], 45.2; with Mus musculus [6] it was “Non-toxic”; with Mus musculus [7], “Non-toxic”. In addition, the Activity with Mus musculus [8] was 91.7 10^-2mm; with Mus musculus [9] it was 68.8 10^-2mm; with Mus musculus [10], “Non-toxic”. The molecule further came in with an inhibition in vivo at 100 mg/kg with Mus musculus [11] of 4.4%.

For `CSc1nc(-c2cccc(Br)c2)n[nH]1`, the Activity is 57.3 10^-2mm with Mus musculus [1]; 67.7 10^-2mm in the series with Mus musculus [2]; “Non-toxic” in the series with Mus musculus [3]; 46.8 with Mus musculus [5]; “Non-toxic” with Mus musculus [6]; “Non-toxic” in the series with Mus musculus [7]. Moreover, the Activity in the series on Mus musculus [8] is reported as 79.5 10^-2mm; in the series with Mus musculus [9], 47.5 10^-2mm; in the series on Mus musculus [10], “Non-toxic”. Also, in the series with Mus musculus [11], the inhibition in vivo at 100 mg/kg stood at 1.1%. For the same molecule, the result in the series on Mus musculus [4] was Active.

For the molecule `CSc1nc(-c2ccc(Br)cc2)n[nH]1`, the Activity with Mus musculus [1] is listed as 54.1 10^-2mm; in the series on Mus musculus [2], 63.3 10^-2mm; in the series with Mus musculus [3], “Non-toxic”; in the series with Mus musculus [5] it was 58.9; with Mus musculus [6], “Non-toxic”; with Mus musculus [7], “Non-toxic”. The Activity in the series with Mus musculus [8] is given as 70.9 10^-2mm; with Mus musculus [9], 46.9 10^-2mm; in the series with Mus musculus [10], “Non-toxic”.

(Values after ChEMBL document CHEMBL1142894, “Preparation of 5-aryl-3-alkylthio-l,2,4-triazoles and corresponding sulfones with antiinflammatory-analgesic activity” (Bioorg Med Chem, 2007).)
